# Hep lipid drop: hepatic lipid droplet formation modulation. AML12 mouse hepatocytes, oleate lipid droplets, BODIPY imaging. hit rate 0.4% among 240,000. inhibition, % at 6.5 µM;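 active = lipid droplet intensity inhibited by at least 50%, with more than 500 cells counted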
#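 Assay system: AML12 hepatocytes (mouse) / Also added: 100 µM oleic acid challenge / Times: overnight treatment with compound plus oleate / Detection: high-content imaging of BODIPY-stained droplets and DAPI nuclei / Evaluation: % inhibition of lipid droplet signal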
# TbMetRS inhib: blocks T. brucei methionyl-tRNA synthetase activity; purified T. brucei MetRS, ATP depletion, Kinase-Glo luminescence; inhibition, % at 11.9 µM; hit rate 0.4% among 360,000;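 active = inhibition above a per-plate cutoff of the control wells' mean inhibition plus 3 SD, cut at about 5.5% in these data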
#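 technique = Kinase-Glo luminescence, ATP depletion format | system = purified MetRS (methionyl-tRNA synthetase) enzyme from Trypanosoma brucei | timing = 15 min preincubation, 2 h reaction, all 25 °C | evaluation = percent inhibition versus plate control medians | dosing = single dose, 11.9 µM final nominal, 0.9% final DMSO | also added = substrates ATP, L-methionine and bulk Escherichia coli tRNA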
# NS3 helicase inh: HCV NS3 helicase inhibition | NS3 helicase DNA unwinding, Cy5 molecular beacon fluorescence | inhibition, % at 10.9 µM | hit rate 0.56% among 290,000;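 active = inhibition above the mean of all tested compounds plus 3 SD, set per campaign, cut at about 35% in these data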
#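 Test system: hepatitis C virus NS3 helicase domain fragment enzyme. Also added: annealed dual-labelled DNA beacon duplex, ATP-started. Timing: 60 min unwinding reaction at 25 °C after ATP addition. Technique: Cy5 fluorescence. Measure: % inhibition of unwinding.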
# core dimer inh: blocks dimerization of HCV core protein; hit rate 0.33% among 300,000; inhibition, % at 5 µM; AID 1899; TR-FRET GST/Flag-core106 dimerization, 1536-well;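 active = inhibition above the mean of all tested compounds plus 3 SD, set per screening campaign, cut at about 45% in these data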
#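 Assay system: GST-tagged and Flag-tagged HCV core protein residues 1-106 / Times: compound-protein-antibody incubation 4 h at 22.5 °C / Signal: time-resolved FRET, ex 340 nm, em 617 and 671 nm / Evaluation: % inhibition based on acceptor/donor emission ratio / Benchmarks: wells lacking GST-core106 and wells with excess unlabelled core106 / Repeats: singlicate, one well per compound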
# NS3 hel confirm: confirmation of Hepatitis C virus NS3 helicase inhibitors | shares compounds with NS3 helicase inh | NS3 helicase DNA unwinding, Cy5 molecular beacon fluorescence | inhibition, % at 10.9 µM | hit rate 31% among 1,600;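 active = inhibition above the mean of all tested compounds plus 3 SD, cutoff set per campaign, cut at about 36% in these data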
# FID counter trip: displaces DNA intercalator in HCV helicase counter-screen; shares compounds with NS3 helicase inh; DNA fluorescent intercalator displacement, fluorescence; inhibition, % at 7.9 µM; hit rate 4% among 1,600; AID 1945; in the data active = inhibition above about 37%;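 also: higher means more displacement of ethidium bromide from the DNA hairpin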
# Tb MetRS conf: confirmation of Trypanosoma brucei MetRS inhibitors; AID 624412; hit rate 93% among 1,400; shares compounds with TbMetRS inhib; T. brucei MetRS enzyme, luminescence (ATP depletion); inhibition, % at 11.9 µM; in the data active = inhibition above about 7%
# Jurkat cytotox: Jurkat T cell cytotoxicity for MetRS hits; hit rate 12% among 1,400; shares compounds with TbMetRS inhib; inhibition, % at 8.3 µM; Jurkat cells viability, ATP luminescence; AID 624413; in the data active = inhibition above about 15%
# Tb MetRS inh FP: T. brucei MetRS inhibition, orthogonal assay; AID 651607; inhibition, % at 11.9 µM; hit rate 44% among 1,400; shares compounds with TbMetRS inhib; purified T. brucei MetRS, fluorescence polarization; in the data active = inhibition above about 17%
# A number is an active result; 0 = inactive; ? = inconclusive; - = no result shown. Hits are enriched below; roughly 1.3% of the tested compounds scored in any of these assays.
SMILES,Hep lipid drop,TbMetRS inhib,NS3 helicase inh,core dimer inh,NS3 hel confirm,FID counter trip,others
N#Cc1ccc(NC(=O)Cn2cnc([N+](=O)[O-])c2)cc1,0,0,0,0,-,-,
CCOC(=O)c1c(CC(C)C)csc1NC(=O)c1ccccc1C(=O)O,0,0,49.6,0,71.3,0,
CSC[C@H]1CN(c2ccccc2)C(=O)[C@@H]1CC(=O)Nc1ccc(Br)cc1,-,21,-,-,-,-,Tb MetRS conf=36;Jurkat cytotox=0;Tb MetRS inh FP=0
Cn1nc(C(F)(F)F)c(-c2cccc(C(F)(F)F)c2)c1NC(=O)c1nccnc1C(=O)O,0,0,51.1,0,0,0,
COc1cc(NC(=O)CSc2ccc(-c3ccco3)nn2)cc(OC)c1,0,0,36,0,0,0,
Nc1c(C(=O)NC2CCCC2)sc2nc(-c3cccs3)ccc12,0,0,56,0,0,0,
O=C(COC(=O)c1cccnc1Cl)NC(=O)c1ccc(OC(F)F)cc1,-,0,-,-,-,-,
O=C(CCN1C(=O)C2CC=C(Cl)CC2C1=O)NCc1ccco1 (stereo not drawn),0,0,0,0,-,-,
Fc1ccccc1/C=N/n1c(COc2ccccc2)n[nH]c1=S,-,0,49.7,0,0,0,
COc1ccc(N=C2SC(CC(=O)Nc3ccccc3OC)C(=O)N2Cc2ccco2)cc1 (stereo not drawn),0,0,40.9,0,0,0,
CSC[C@H]1CN(CCc2ccccc2)C(=O)[C@@H]1CC(=O)Nc1ccc(Br)cc1,-,15,-,-,-,-,Tb MetRS conf=37;Jurkat cytotox=0;Tb MetRS inh FP=0
Cc1[nH]c2ccc(F)cc2c(=O)c1SC(F)(F)C(F)C(F)(F)F (stereo not drawn),-,13,0,0,-,-,Tb MetRS conf=20;Jurkat cytotox=0;Tb MetRS inh FP=0
CCN(CC)C(=O)c1ccc2c(c1[N+](=O)[O-])C(=O)c1ccccc1C2=O,0,-,0,0,-,-,
O=C(CSc1ccc2ccccc2c1)Nc1nc2ccccc2[nH]1,0,21.1,0,0,-,-,Tb MetRS conf=28.7;Jurkat cytotox=0;Tb MetRS inh FP=0
COc1ccc(C2=Nc3ccccc3N(C(=O)c3ccc(C)cc3)C2C(=O)Nc2c(C)cccc2C)cc1 (stereo not drawn),-,0,-,-,-,-,
CC(=O)Nc1ccc(C(=O)N2CCCCC2c2cc(C(=O)NC(C)C)no2)cc1 (stereo not drawn),-,0,-,-,-,-,
CCCOc1cccc(OCC(=O)Nc2nc3ccccc3[nH]2)c1,0,28.8,0,0,-,-,Tb MetRS conf=47.9;Jurkat cytotox=0;Tb MetRS inh FP=20.1
O=c1[nH]c(Nc2ccccc2)cc2ccccc12,-,8.1,0,0,-,-,Tb MetRS conf=0;Jurkat cytotox=0;Tb MetRS inh FP=0
CC(=O)c1ccc(NC(=O)CC2Nc3cccc4cccc(c34)NC2=O)cc1 (stereo not drawn),0,0,0,0,-,-,
CCOc1ccc(CCN2C(=S)N([C@@H](Cc3ccc(O)cc3)CN3CCC[C@@H]3CN3C(=S)NC[C@@H]3Cc3ccccc3)C[C@@H]2Cc2ccc(O)cc2)cc1,-,0,-,-,-,-,
CCOC(=O)c1[nH]c2c(c1C)C(=O)CC(c1ccco1)C2 (stereo not drawn),?,0,0,0,-,-,
COc1cc(/C=C2\C(=N)N3N=C(S(C)(=O)=O)SC3=NC2=O)cc(OC)c1OCCOc1ccccc1C,-,0,0,0,-,-,
COC(=O)[C@]12CCCCC=C1N(CCc1ccc(OC)c(OC)c1)C(=O)[C@H](CC(=O)NCCC(C)C)C2,-,0,-,-,-,-,
O=c1[nH][nH]c2c1[C@H](c1ccc(Cl)cc1)O[C@H](C1CCCC1)C2,-,0,-,-,-,-,
CCCCN1C[C@H](CSC)[C@@H](CC(=O)Nc2ccc(Br)cc2)C1=O,-,37,-,-,-,-,Tb MetRS conf=54;Jurkat cytotox=0;Tb MetRS inh FP=25
SMILES,Hep lipid drop,TbMetRS inhib,NS3 helicase inh,core dimer inh,NS3 hel confirm,FID counter trip,others
CNc1ccccc1C(C)(C)c1cc(-c2ccco2)n[nH]1,-,0,40.7,0,0,0,
Oc1ccc(/C=N/N(c2ccccc2)c2ccccc2)cc1O,0,0,0,0,-,-,
COc1ccc(NC(=O)c2ccc(-n3cncn3)c([N+](=O)[O-])c2)cc1OC,-,15,-,0,-,-,Tb MetRS conf=59;Jurkat cytotox=0;Tb MetRS inh FP=33
O=C1CCCC2=C1C(c1ccncc1)c1c(nc(SCc3ccccc3Cl)[nH]c1=O)N2 (stereo not drawn),0,0,0,0,-,-,
Cc1ccc(CSCC2Nc3ccc(C(=O)N4CCN(c5cccc(C)c5)C(C)C4)cc3NC2=O)cc1 (stereo not drawn),0,-,38,71,0,0,
CCn1c(=O)c(CCC(=O)NCC2CCCO2)c(C)c2c(C)nn(-c3ccc(C)cc3)c21 (stereo not drawn),0,0,37.1,0,0,0,
Cc1ccc(C)c2[nH]c(=O)c(C(c3nnnn3Cc3ccco3)N3CCc4ccccc4C3)cc12 (stereo not drawn),-,0,39.0,0,0,0,
COc1ccccc1-c1nnc(NC(=O)c2ccc(S(=O)(=O)N3CCCC3)cc2)o1,0,0,53.3,0,0,0,
O=C(N=C1SC2CS(=O)(=O)CC2N1c1ccc(OC(F)(F)F)cc1)C1CC1 (stereo not drawn),0,0,0,0,-,-,
Cc1oc(-c2ccc(F)cc2)cc1-c1nn2c(-c3ccco3)nnc2s1,-,-,0,-,-,-,
Cc1ccc(C2C(C#N)=C(N)SC(N)=C2C#N)c(C)c1,-,0,36.5,0,0,0,
O=C(NCCNc1ccc(Cl)cc1[N+](=O)[O-])c1ccccc1F,0,0,41.1,0,0,0,
CCCCC(CCC(=O)O)(C(=O)OCC)c1csc(Nc2ccc(C)cc2)n1 (stereo not drawn),0,0,0,0,-,-,
O=C(NCC1CCCO1)c1cc2nc(-c3ccco3)cc(C(F)(F)Cl)n2n1 (stereo not drawn),0,0,51.4,0,0,0,
CCC(C(=O)NCc1ccccc1)n1c(-c2cccs2)nc2ccccc21 (stereo not drawn),-,0,-,-,-,-,
O=C(CNC1CCCCCC1)Nc1ccccc1N1CCCCC1,-,0,0,0,-,-,
CCNC(=O)C1CCCN(Cc2ccc(C(=O)OCC)cc2)CC1 (stereo not drawn),-,0,-,-,-,-,
CC1=NN(C(N)=S)C(=O)C1N=Nc1ccccc1O (stereo not drawn),0,0,42,0,0,0,
CCNc1ccccc1CP(=O)(c1ccccc1)c1ccccc1O (stereo not drawn),0,-,63.5,0,0,0,
Cc1ccc(S(=O)(=O)N2CCOC2CNC(=O)C(=O)NCCc2ccc(S(N)(=O)=O)cc2)cc1 (stereo not drawn),0,0,0,0,-,-,
Nc1cc([N+](=O)[O-])ccc1O,0,0,44,0,0,0,
O=C(NCc1ccccc1)C1C(=O)Nc2ccccc2C(=O)N1Cc1ccccc1 (stereo not drawn),-,0,-,-,-,-,
COc1ccccc1C1C2=C(CCCC2=O)N(CC(=O)O)C2=C1C(=O)CCC2,0,0,41.4,0,0,0,
CN(CCC#N)C(=O)COC(=O)c1c2c(nc3ccccc13)/C(=C/c1ccco1)CC2,0,0,77,53,0,0,
COc1cc(/C=C2\C(=N)N3N=C(C)SC3=NC2=O)cc(OC)c1OCCOc1ccccc1C,0,0,45,0,0,0,
Nc1sc(-c2ccccc2)cc1C(=O)N1CCNCC1,-,0,-,-,-,-,
Cc1sc2nc3c(SC(C)C(=O)O)cc(C(=O)c4ccccc4O)cn3c(=O)c2c1C (stereo not drawn),0,0,45,0,70,56,

# Bioassay records (PubChem)
